Shown are actives, neighbours in structure and some others; about 1.7% of the full set was active somewhere.
C2C12 statin = protects C2C12 myotubes from simvastatin toxicity; ATP luminescence, 48 h; scaled: DMSO 0, geranylgeraniol control 100; rescue of ATP level, % at 7.49 µM; actives 0.78% (n = 330,000);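 active = mean ATP rescue above about 67%, or every replicate alone reaching that limit, limit read from the data, passing the limit was not always enough; inconclusive = no clear call, values can overlap the other calls; inactive = mean under the limit and some replicate under it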;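 note: myotubes were challenged with 10 µM simvastatin during compound exposure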
Vif imaging = inhibitors of HIV Vif; HEK293T cells, Vif self-association by quenched fluorescence, imaging, 24 h; inhibition, % at 7.49 µM; actives 0.35% (n = 340,000); in the data active = inhibition above about 50%, passing the limit was not always enough; inconclusive = no clear call, values can overlap the other calls; inactive = below about 31%
SR-BI DiI inh = inhibitors of mouse SR-BI mediated HDL lipid uptake | actives 0.96% (n = 320,000) | inhibition, % at 12.5 µM | ldlA[mSR-BI] CHO cells, DiI-HDL uptake fluorescence, 3 h | Q61009;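 active = mean replicate inhibition of at least 70% and a set share of replicates each scoring 70 or more; inconclusive = meets just one of the two criteria; inactive = fails both criteria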;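 note: 0% = median of neutral control wells and 100% = median of positive control wells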
Target sequence (Q61009 whole entry, looked up): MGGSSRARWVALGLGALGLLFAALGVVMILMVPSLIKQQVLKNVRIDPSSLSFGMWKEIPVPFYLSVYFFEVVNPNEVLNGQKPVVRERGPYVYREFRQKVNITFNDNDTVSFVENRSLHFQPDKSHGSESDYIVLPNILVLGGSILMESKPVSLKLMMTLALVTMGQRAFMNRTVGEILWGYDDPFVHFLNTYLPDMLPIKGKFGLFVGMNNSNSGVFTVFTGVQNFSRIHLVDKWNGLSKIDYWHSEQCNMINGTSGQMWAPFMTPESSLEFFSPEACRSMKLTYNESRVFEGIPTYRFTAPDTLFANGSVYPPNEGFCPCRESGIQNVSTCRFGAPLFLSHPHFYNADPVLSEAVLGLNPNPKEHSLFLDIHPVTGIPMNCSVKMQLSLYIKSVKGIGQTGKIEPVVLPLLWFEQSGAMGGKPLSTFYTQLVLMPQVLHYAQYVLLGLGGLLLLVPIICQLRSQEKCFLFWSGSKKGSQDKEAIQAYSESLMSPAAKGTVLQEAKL
SR-BI uptake up = enhances SR-BI lipid uptake from DiI-HDL. activation, % at 12.5 µM. AID 504775. actives 0.096% (n = 320,000). CHO ldlA[mSR-BI] cells, DiI-HDL uptake fluorescence, 3 h; 100 = double the neutral-control signal;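 active = mean replicate activation of at least 60% and every replicate at or above 60%; inconclusive = mean or all-replicate condition met, but not both; inactive = mean below 60% and not all replicates reaching 60%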;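 note: 0% = median plate neutral-control signal and 100% = twice that signal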
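Material – SR-BI-overexpressing, LDLR-lacking CHO cells · Medium – BSA-supplemented, HEPES-buffered Ham's F12, pH 7.4 · Doses – single concentration · Times – compound with DiI-HDL co-incubation, 3 h at 37 °C · Measured by – bottom-read fluorescence, 550/595 nm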
* marks the source's active call; other numbers are inactive results; ? = inconclusive; . = not tested or not shown.

SMILES	C2C12 statin	Vif imaging	SR-BI DiI inh	SR-BI uptake up
COC(=O)\C(C(C)=O)=C(/C=C/C=C/N(C)C)N(C)C	-10.4	61.6*	-22.1	22.1
Cc1ccc(NC(=O)c2cc(NC(=O)c3ccco3)ccc2N2CCOCC2)cc1	9.4	?	38.1	-38.1
C[C@@H]1CN([C@H](C)CO)C(=O)Cc2cc(NC(=O)c3ccncc3)ccc2O[C@H]1CN(C)S(=O)(=O)c1ccccc1	2.1	.	.	.
C[C@H]1CN([C@@H](C)CO)C(=O)c2cc(-c3ccccc3)cnc2O[C@@H]1CN(C)C(=O)c1ccccn1	3.3	.	.	.
CCN1CCN(c2cc(C)c3cc(NC(=O)c4cccc(OC)c4)ccc3n2)CC1	1.3	17.5	.	.
CCCCc1cc(=O)oc2cc(OCc3cc(OC)c(OC)c(OC)c3)c(Cl)cc12	23.6	-3.5	-28.3	28.3
COc1cc(NC(=O)C/C(C)=N/NC(=O)Cc2ccc(Cl)cc2)c(OC)cc1Cl	-5.2	72.8*	66.0	-66.0
CC(C)Nc1nc(NC(C)C)nc(N(C)n2cnnc2)n1	98.3*	-2.9	2.2	-2.2
CCc1cc[n+](-c2nc([O-])sc2C=O)cc1	108.1*	13.9	-9.0	9.0
CN(C)CCCNC(=O)C[C@@H]1C=C[C@H](NS(=O)(=O)c2ccc(F)cc2)[C@H](CO)O1	-17.6	.	.	.
O=C(NC1CCCC(C(F)(F)F)C1)c1ccc([N+](=O)[O-])o1 (configuration not stated)	15.2	-2.1	-17.8	17.8
O=C(CN1C(=O)CCC1=O)Nc1ccc2c3c(cccc13)CC2	92.2*	0.9	-12.9	12.9
Cc1ccccc1S(=O)(=O)NCC[C@H]1CC[C@@H](NC(=O)C2CCCCC2)[C@H](CO)O1	-3.3	.	.	.
O=C(CCn1c(=O)c2cccn2c2ccccc21)Nc1ccc(F)cc1	-4.3	12.7	74.9*	-74.9
C[C@H](CO)NC(=O)[C@@H]1C[C@H]1[C@@H](NP(=O)(c1ccccc1)c1ccccc1)c1ccccc1	115.7*	5.7	-7.6	7.6
CCc1cccc(NC(=O)CCS(=O)(=O)c2cc3c(cc2C)NC(=O)CO3)c1	1.4	134.1*	-9.5	9.5
O=C(NCC1CC1)[C@@H]1[C@@H](CO)[C@@H]2Cn3c(ccc(-c4ccc(F)cc4)c3=O)[C@H]1N2	-8.8	.	.	.
Cc1ccccc1NC(=S)N1CCN(Cc2ccc3c(c2)OCO3)CC1	11.8	2.3	-25.8	25.8
COCC(=O)N(C)C[C@@H]1Oc2ncc(C#Cc3ccc(OC)cc3)cc2C(=O)N([C@H](C)CO)C[C@@H]1C	6.5	.	.	.
CCCC(C)C(=O)Nc1nc(C)c(-c2csc(Nc3cc(Cl)ccc3C)n2)s1 (configuration not stated)	-28.0	-3.0	82.2*	-82.2
Cc1c(Cl)cccc1Nc1nc(N)nc(CN2CCCCCC2)n1	90.2*	0.5	18.2	-18.2
C[C@@H]1CCCCO[C@H](CN(C)S(C)(=O)=O)[C@@H](C)CN([C@@H](C)CO)C(=O)c2cc(NS(=O)(=O)c3ccc(F)cc3)ccc2O1	102.1*	.	.	.
COc1ccc(C(O)(CC(C)C)C(CN2CCOCC2)c2ccccc2)cc1 (configuration not stated)	29.7	-4.7	-25.3	25.3
COc1cc(NC(=O)c2ccccc2F)ccc1NC(=O)c1ccccc1Cl	.	-0.1	93.3*	-93.3
C[C@H](CO)N1C[C@H](C)[C@H](CN(C)Cc2ccc3c(c2)OCO3)Oc2ccc(NS(=O)(=O)c3cn(C)cn3)cc2CC1=O	6.2	.	.	.
SMILES	C2C12 statin	Vif imaging	SR-BI DiI inh	SR-BI uptake up
Cc1nc2ccccc2c(=O)n1/N=C/c1ccccc1	4.7	21.8	0.6	-0.6
Cc1cc(NC(=O)c2ccc(N3C(=O)CCC3=O)cc2)no1	115.2*	13.9	-17.3	17.3
CN1CCN(CCCNC(=O)C2CC(=O)N(C3CCCCC3)C2)CC1 (configuration not stated)	2.0	8.2	-2.6	2.6
CCOC(=O)c1ccccc1NS(=O)(=O)c1ccc(C)cc1	.	3.5	29.4	-29.4
O=C(C[C@@H]1C[C@H]2c3cc(NC(=O)C4CCC4)ccc3O[C@H]2[C@H](CO)O1)NCc1cccc(F)c1	-2.1	.	.	.
O=C(NCC[C@@H]1CC[C@@H](NS(=O)(=O)c2ccc(F)cc2)[C@H](CO)O1)Nc1ccc(Cl)cc1	1.5	.	.	.
NC(=S)N/N=C/c1ccc(-c2ccc(SC(F)F)cc2)o1	.	3.1	74.3*	-74.3
O=C(Nc1ccc(Cl)cc1)c1cc(Br)ccc1OCC(=O)N1CCOCC1	-13.7	-3.9	82.4*	-82.4
COc1ccc(-c2c(C)cc3oc(=O)cc(-c4ccccc4)c3c2C)cc1	-7.0	-3.4	62.2	-62.3

Assay outcomes as filed in PubChem.
